Results: ChEMBL document CHEMBL4706754, “Trisubstituted Pyrrolinones as Small-Molecule Inhibitors Disrupting the Protein-RNA Interaction of LIN28 and Let-7” (ACS Med Chem Lett, 2021)
Activity calls are given as the source filed them. The rule behind the calls is not given here.

Assays:
[1] = Inhibition of LIN28 (unknown origin) expressed in Escherichia coli BL21 (DE3) Rosetta interaction with FAM-labelled preE-let-7 miRNA (unknown origin) by fluorescence polarization assay; design: species or system Homo sapiens
How it was run: (§1)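 LIN28A (residues 16–187) purified by nickel affinity chromatography; tested both His-tagged and with tag removed by TEV protease. Protein titrated into FAM-labeled preE-let-7f-1, FP read alongside total fluorescence. Unlabeled preE-let-7f-1 as positive control. Dose–response over eight concentrations, top 60 μM or 30 μM, in quadruplicate; some IC50s extrapolated from the observed curves.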

[2] = Inhibition of human His-tagged LIN28A(16 to 187 residues) interaction with mouse preE-let-7f-Cy3 miRNA at 2.5 to 75 uM pretreated with protein for 2 hrs followed by incubation with miRNA and measured after 15 mins by EMSA method relative to control; details: dose 2.5-75 µM, time 135.0 min
[3] = Stabilization of interaction of GST-fused C-terminal region of PMA2 YDI (unknown origin)/eGFP-fused tobacco 14-3-3 expressed in Escherichia coli incubated for 2 hrs by fluorescence based analysis relative to PPI-1
[4] = Inhibition of human His-tagged LIN28A (16 to 187 residues) interaction with FAM-labelled preE-let-7f-1 miRNA (unknown origin) pretreated with protein for 30 mins followed by miRNA addition and measured after 15 mins by fluorescence polarization assay; how it was run: as §1
[5] = biological target: T1, Protein lin-28 homolog A (Homo sapiens) (UniProt Q9H9Z2); experiment: Inhibition of LIN28A cold shock domain (16 to 126 residues) (unknown origin) assessed as increase in thermal stability measured after 45 mins by differential scanning fluorimetry; details: dose 0.78-100 µM
T1 sequence (whole entry): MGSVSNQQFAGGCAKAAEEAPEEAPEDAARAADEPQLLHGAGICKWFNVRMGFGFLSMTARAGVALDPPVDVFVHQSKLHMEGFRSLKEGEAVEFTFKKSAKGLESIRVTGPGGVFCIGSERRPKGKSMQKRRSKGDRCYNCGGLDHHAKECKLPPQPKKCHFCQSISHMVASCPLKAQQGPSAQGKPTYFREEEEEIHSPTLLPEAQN

JAR [6] = experiment: Inhibition of LIN28/let-7 miRNA interaction in human JAR cells assessed as increase in cellular let-7a mature miRNA level at 5 to 20 uM measured after 24 hrs by RT-qPCR analysis; type: cell-based; details: dose 5-20 µM
JAR [7] = experiment: Inhibition of LIN28/let-7 miRNA interaction in human JAR cells assessed as increase in cellular let-7g mature miRNA level at 5 to 20 uM measured after 24 hrs by RT-qPCR analysis; type: cell-based; details: dose 5-20 µM
[8] = Inhibition of human His-tagged LIN28A (16 to 187 residues) interaction with mouse preE-let-7f-Cy3 miRNA pretreated with protein for 2 hrs followed by incubation with miRNA and measured after 15 mins by EMSA method; details: time 135.0 min
[9] = Stabilization of interaction of GST-fused C-terminal region of PMA2 YDI (unknown origin)/eGFP-fused tobacco 14-3-3 expressed in Escherichia coli incubated for 2 hrs by fluorescence based analysis

Compound: CCOc1cccc2c1N[C@@H](c1ccc(C(=O)O)cc1)[C@H]1CC=C[C@@H]21
- IC50 [1]: 7 µM

Compound: O=C(O)c1cccc(N2C(=O)C(O)=C(C(=O)c3ccc(Br)cc3)C2c2ccc(-c3nccs3)cc2)c1 (configuration not stated)
- inhibition [2]: inactive

Compound: O=C(O)c1ccc(C2C(C(=O)c3ccccc3)=C(O)C(=O)N2c2ccc(O)c(C(=O)O)c2)cc1 (configuration not stated)
- Activity [3]: < 30%

Compound: O=C(O)c1ccc(C2C(C(=O)c3ccc(Br)cc3)=C(O)C(=O)N2c2ccc(O)c(C(=O)O)c2)cc1 (configuration not stated)
- IC50 [4]: 30 µM

Compound: O=C(O)c1cccc(N2C(=O)C(O)=C(C(=O)c3ccccc3)C2c2ccc(-c3nccs3)cc2)c1 (configuration not stated)
- IC50 [4]: 30 µM

Compound: O=C(C1=C(O)C(=O)N(c2ccc(O)c(C(=O)O)c2)C1c1ccc(-c2nccs2)cc1)c1ccc(Br)cc1 (configuration not stated)
- Activity [5]: Dose-dependent effect
- Activity [3]: < 30%
- inhibition (JAR [6]): Active
- inhibition (JAR [7]): Active
- inhibition [8]: Dose-dependent effect

Compound: COc1ccc(C(=O)C2=C(O)C(=O)N(c3ccc(O)c(C(=O)O)c3)C2c2ccc(C(=O)O)cc2)cc1 (configuration not stated)
- IC50 [4]: 30 µM

Compound: O=C(C1=C(O)C(=O)N(c2ccc(O)c(C(=O)O)c2)C1c1ccc([N+](=O)[O-])cc1)c1ccccc1 (configuration not stated)
- EC50 [9]: 100 µM
